KLK5 inh: human KLK5 protease inhibitors, primary screen, biochemical, 1536-well | recombinant hK5, fluorogenic AMC substrate cleavage | inhibition, % at 5 µM | 210,000 compounds, 0.59% hits;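 active = inhibition of 40% or more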;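 also: 0% = enzyme controls without compound and 100% = no-enzyme blanks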
m-calpain inh: inhibitors of pig calpain II, primary screen, biochemical, fluorogenic peptide substrate, 1536-well; 220,000 compounds, 0.37% hits; purified calpain II, 30 min; inhibition, % at 16 µM;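 active = inhibition above about 50%, limit read from the data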
FXIa inh 1536: human FXIa protease inhibitors, primary screen, biochemical, 1536-well; 220,000 compounds, 0.14% hits; Coagulation factor XI (Homo sapiens), P03951; purified FXIa, Boc-Glu-Ala-Arg-AMC fluorogenic substrate; AID 798, 2007; inhibition, % at 5 µM;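 active = inhibition of at least 40%; inactive = inhibition below 40%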;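 also: fluorescence of freed AMC excited at 355 nm; 0% = enzyme without compound and 100% = no enzyme blank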
FXIIa inh: human FXIIa protease inhibitors, primary screen, biochemical, 1536-well. AID 800, 2007. purified FXIIa, Boc-QGR-AMC fluorogenic substrate, 2 h. 220,000 compounds, 0.3% hits. inhibition, % at 5 µM. Coagulation factor XII (Homo sapiens), P00748; in the data active = inhibition above about 40%;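 also: 0% = enzyme with no compound and 100% = blank without enzyme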
Target sequence (P00748 20-372 limits assumed): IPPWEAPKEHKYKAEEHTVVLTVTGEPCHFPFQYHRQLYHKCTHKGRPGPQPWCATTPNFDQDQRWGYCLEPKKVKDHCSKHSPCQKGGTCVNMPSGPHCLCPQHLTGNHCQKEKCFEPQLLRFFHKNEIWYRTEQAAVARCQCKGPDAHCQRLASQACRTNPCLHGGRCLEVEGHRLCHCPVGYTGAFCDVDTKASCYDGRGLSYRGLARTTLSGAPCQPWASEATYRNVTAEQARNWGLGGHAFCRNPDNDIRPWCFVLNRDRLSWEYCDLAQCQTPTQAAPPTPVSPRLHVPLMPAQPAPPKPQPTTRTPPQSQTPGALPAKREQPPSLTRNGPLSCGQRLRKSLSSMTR
Target sequence (P00748 373-615 limits assumed): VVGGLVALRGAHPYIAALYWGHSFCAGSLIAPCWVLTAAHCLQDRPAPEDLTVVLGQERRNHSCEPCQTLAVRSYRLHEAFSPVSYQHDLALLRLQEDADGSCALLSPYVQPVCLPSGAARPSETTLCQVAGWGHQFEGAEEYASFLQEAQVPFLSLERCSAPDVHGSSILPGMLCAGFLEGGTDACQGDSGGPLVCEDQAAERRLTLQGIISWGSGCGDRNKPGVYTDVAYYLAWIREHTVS
thrombin 1536: human alpha-thrombin inhibitors, primary screen, counter-screen for coagulation protease inhibitor project, biochemical, 1536-well, fluorogenic AMC substrate | Prothrombin (Homo sapiens), P00734 | Boc-VPR-AMC fluorogenic substrate cleavage | inhibition, % at 5 µM | 220,000 compounds, 0.26% hits | AID 1046, 2008;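 active = inhibition at or above 40%; inactive = inhibition below 40%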;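 also: 0% = enzyme with no compound and 100% = wells without enzyme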
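signal = AMC fluorescence, 355/460 nm | material = human alpha-thrombin enzyme | control set = enzyme without compound as high, wells lacking enzyme as low | times = reaction at room temperature | read-out basis = percent inhibition scaled between no-compound controls and no-enzyme blanks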
Starred values were filed as active, the others as inactive; i = inactive; . = no result shown. An excerpt weighted towards active compounds, which were near 1.4% of everything screened.

SMILES	KLK5 inh	m-calpain inh	FXIa inh 1536	FXIIa inh	thrombin 1536
O=[N+]([O-])c1ccccc1NCCNS(=O)(=O)c1ccc(Cl)cc1	-1	13	9	13	4
CCOC(=O)CN(c1cccc(C(C)=O)c1)S(C)(=O)=O	44*	18	-5	20	6
CC(NCC(=O)Nc1cc(S(=O)(=O)N2CCCCCC2)ccc1Cl)c1ccccc1 (stereo unspecified)	0	16	-4	4	-5
CN1CCN(CCc2nc3cc(NC(=O)c4ccco4)ccc3n2C)CC1	0	54*	1	5	-6
COc1ccc(-c2cc(C(=O)NC(Cc3cc4ccccc4[nH]3)C(=O)O)c(C)o2)cc1OC (stereo unspecified)	.	52*	-2	2	-4
CCOC(=O)C1=C(C)NC(=O)C1CC(=O)O (stereo unspecified)	-9	-12	6	7	-2
CN(C)c1ncc(S(=O)(=O)c2ccc(Cl)cc2)c(-c2ccccc2)n1	3	56*	3	-6	-4
COc1ccc(-n2c(C)cc(/C=C3/SC(=S)N(C)C3=O)c2C)cc1	-2	-1	0	6	1
COc1ccc(-c2ccc(C#N)c(SCC(=O)NCCc3ccccc3)n2)cc1OC	-18	-354	-17	-43	56*
CCCN(Cc1cc2cc(C)ccc2[nH]c1=O)C(=O)c1cccc([N+](=O)[O-])c1	-2	13	2	7	-3
CC1CCN(C(=O)c2cc(N3C(=O)C4C5CCC(C5)C4C3=O)ccc2Cl)CC1 (stereo unspecified)	-6	-17	-3	3	-10
NCCn1c(-c2ccccc2)cc(C(=O)O)c1-c1ccccc1F	8	4	8	18	2
CC1(C)CC(=O)c2cnc(NC(=O)CCc3ccccc3)nc2C1	86*	14	12	26	14
Cc1ccc(C)c(NC2=NCC(=O)N2C2CCCCC2)c1	0	2	3	3	-12
FC(F)(F)c1cccc(NCc2n[nH]c(=S)n2C2CCCCC2)c1	-5	56*	-3	7	-8
Cc1nc2c3ccccc3nc(NNC(=O)CCC(=O)NC3CCCC3)n2n1	50*	-23	-3	9	5
Cc1ccc(N2CCN(CCc3nc4cc(NC(=O)c5ccco5)ccc4n3C)CC2)cc1	0	-28	-6	10	-6
Cc1cc(C)nc(SCc2ccc(C(=O)N/N=C3\CC(C)CC(C)(C)C3)cc2)n1 (stereo unspecified)	-8	6	-2	1	-11
CC(=O)c1ccc(OCc2ccc(Oc3c(Cl)cccc3[N+](=O)[O-])cc2)cc1	-2	10	-6	8	0
Cc1sc(N)c(C(=O)c2ccccc2)c1C	-2	-63	1	2	.
Oc1ccc2ccccc2c1C=NC12CN3CCN(CN(C3)C1)C2	44*	17	0	13	5
c1ccc(-n2nnnc2Cc2nnnn2-c2ccccc2)cc1	73*	9	25	30	2
CN1C(=O)/C(=C2\SC(=S)N(C(CCC(=O)O)C(=O)O)C2=O)c2ccccc21 (stereo unspecified)	64*	10	13	11	104*
COC(=O)/C(=C/Nc1ccc(O)cc1)[N+](=O)[O-]	14	-12	-2	13	0
OC(CN1C2=NCCN2c2ccccc21)c1ccc(Br)cc1 (stereo unspecified)	53*	1	7	1	12
SMILES	KLK5 inh	m-calpain inh	FXIa inh 1536	FXIIa inh	thrombin 1536
Cc1ccc(C(=O)N/C(=C/c2ccc(-c3cccc([N+](=O)[O-])c3)o2)C(=O)NC(C)(C)C)cc1	-13	-7	33	43*	-7
COc1ccc(N(C(=O)c2ccco2)S(=O)(=O)c2cccs2)cc1	-8	-22	11	19	17
COC(=O)c1ccccc1NC(=O)Nc1cc(C)cc(C)n1	-11	-49	0	-6	-7
O=c1nc(SCc2ccccc2Cl)nc(-c2ccc(Cl)cc2)[nH]1	5	50*	5	8	3
O=[N+]([O-])c1ccc(N2CCCCC2)cc1	40*	22	30	32	25
O=[N+]([O-])c1ccc(NCc2ccc(Cl)cc2)nc1	-1	80*	-1	4	-2
O=C(COc1ccc(F)cc1)NN1C(=O)CSC1=S	-8	52*	-2	10	-6
COc1cccc(C2=NOC(C(=O)Nc3c(C)n(C)n(-c4ccccc4)c3=O)C2)c1 (stereo unspecified)	-1	18	-1	-1	-11
CSCc1ccc(C(=O)NCc2ccc(F)cc2)cc1	5	3	3	9	-3
COc1ccc(C(=O)c2ccccc2)c2c(O)ccc(C(=O)c3ccccc3)c12	-21	-27	5	9	0
CC1(C)CC(=O)c2c(Cc3ccccc3)n[nH]c2C1	50*	16	-1	19	14
CCOc1ccc(/C=N/n2cnnc2)cc1	-31	7	-15	-5	-10
Cc1ccnc(Nc2nc3ccccc3o2)n1	-9	133*	0	5	21
CCOc1ccc2nc(SC3CC(=O)N(c4ccc(OC)cc4OC)C3=O)sc2c1 (stereo unspecified)	-3	-53	-1	9	3
CC(=O)NN1C(=O)/C(=C\c2ccccc2)SC1=S	89*	.	-3	-1	3
O=C(Nc1ccccc1)c1cccc(N2C(=O)CCC2=O)c1	63*	4	11	17	19
O=C1c2ccccc2C(=O)N1CCCC(=O)N1CCCc2ccccc21	-1	57*	7	15	4
CC/C=C\[C@H](O)[C@H](O)C1=C(C)C(=O)[C@]2(O1)C(=O)N[C@@](OC)(C(=O)c1ccccc1)C2O (stereo partly specified)	1	-1	-3	6	-1
COc1ccc(CC(=O)Nc2cccc(-c3ccc4nnc(C)n4n3)c2)cc1OC	-7	-1	-3	7	-13
CN(C)S(=O)(=O)N1CCc2ccccc2C1	2	-18	1	-3	-21
Cc1ccc(C(C)C)c(OCCNC(=S)Nc2cccc3ccccc23)c1	-31	51*	-4	-4	-1
S=C(NCc1ccc(Cl)cc1)NC1CCN(Cc2ccccc2)CC1	.	54*	-7	2	-8
CC(C)Cn1c(-c2ccccc2F)n[nH]c1=S	-16	41	-4	5	3
C=CCN1C=CC(=CC=C(C#N)C#N)C=C1	4	24	4	13	-2
CC(C)Cn1c(-c2csc3c2CCCC3)n[nH]c1=S	-31	50*	-2	15	4
Cc1ccc(S(=O)(=O)NC(=O)c2ccc(-c3ccc(C)c4ccccc34)o2)cc1	-26	i	-7	-3	-3
COC(=O)c1ccc(NC(=O)CSc2nc(C)cc(=O)[nH]2)cc1	2	14	0	9	5

Assay outcomes: PubChem BioAssay, several laboratories
